# INS promoter act: activators of insulin promoter-driven GFP, primary screen, imaging, TRM-6 cells, eGFP reporter, cell count. plate-scaled: unstimulated 0, stimulated control 100. activation, % at 2 µM. 130,000 tested, 0.81% active. AID 1296, 2008;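 active = activation at 2 µM above a set limit, confirmed on inspection of the cell images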;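 note: share of cells whose green reporter signal exceeds an intensity cutoff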
#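 Test system: human fetal islet-derived TRM-6 cells with tamoxifen-inducible insulin promoter–eGFP reporter; schedule: overnight tamoxifen, then two-day compound incubation at 37 °C; measured by: high-content imaging of fixed cells with Hoechst nuclear stain; evaluation: percent cells above green-intensity threshold, converted to percent activation versus plate controls; control set: stimulated and unstimulated wells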
# Numbers without * were called inactive. Only a selection was taken, and hits are over-represented in it overall.
SMILES,INS promoter act
CCC(C(=O)O/N=C(\N)c1ccc(C)cc1)c1ccccc1 (stereo unspecified),6.5
Cc1[nH]nc2c1C1(CCOC1C)C(C#N)=C(N)O2 (stereo unspecified),128.6
CCOc1cc(/C=C(\C#N)C(N)=O)ccc1OS(=O)(=O)c1ccccc1,-6.7
Cc1ccccc1NC(=O)COc1ccc(Br)cc1C,430.8*
Cc1ccsc1/C=N/N1CCN(C2c3ccccc3-c3ccccc32)CC1,-3.2
COc1ccc(CNC(=O)CN2C(=O)NC3(CCCCCC3)C2=O)cc1OC,244.4*
CC1CCN(C(=O)CSCc2ccc(Cl)cc2)CC1,138.5
Cc1ccnc(SCC(=O)c2ccc(Br)cc2)c1C#N,-61.1
Cc1cc(NC(=O)COC(=O)COc2ccc(C(=O)c3ccccc3)cc2)no1,-8.3
C=CCn1c(CNC(=O)c2ccco2)nnc1SCC(=O)N1c2ccccc2Sc2ccccc21,103.3*
Cc1ccc(NC(=O)c2cnn(-c3ccccc3)c2NC(=O)c2ccco2)cc1C,-70.6
Cc1ccc(C(=O)c2cn[nH]c2-c2ccccc2O)cc1,0.0
CC1CCN(C(=O)COc2cccc3c2CCN(Cc2ccccc2)C3=O)CC1,7.7
O=P(O)(O)CP(=O)(O)O,-9.1
O=C1OCc2ccc(NC(=O)C3CCCCC3)cc21,-3.3
Cn1c(Cn2c(=O)sc3ccccc32)nnc1SCC(=O)Nc1ccccc1,12.5
O=C(Cn1ncc2c(=O)oc3ccccc3c21)N(Cc1ccco1)C1CCCCC1,75.0
Cc1c(Cl)c([N+](=O)[O-])nn1Cc1ccc(C(=O)Nc2ccc(Cl)cn2)o1,3.2
O=C(c1cc2c(cc1Br)OCCCO2)N1CCCCC1,3.7
O=C(NC1CCCC1)C(c1ccccc1)N(Cc1ccc2c(c1)OCO2)C(=O)Cc1cccs1 (stereo unspecified),246.2
CS(=O)(=O)N(CC(=O)NCc1ccccn1)c1ccc2c(c1)OCCO2,36.6
COc1cc(/C=C(\C#N)c2nc3ccccc3[nH]2)c([N+](=O)[O-])cc1OCc1ccccc1,2.9
CC(C)CN1C(=O)/C(=C/c2cccs2)NC1=S,431.3*
O=c1c2ccccc2nc(-c2ccco2)n1Cc1ccccc1,0.0
CC(=O)Oc1ccc(N(C(C)=O)S(=O)(=O)c2cccs2)c2ccccc12,-9.9
SMILES,INS promoter act
Cc1cc(C)cc(NC(=O)c2cccn2-c2ncc(C(F)(F)F)cc2Cl)c1,175.0*
CC(C)(C)c1csc(NC(=O)Cn2c(=O)oc3ccccc32)n1,429.4*
S=c1[nH]nc(-c2ccccn2)n1/N=C/c1cccc2ccccc12,-7.1
CCN(CC)c1ccc2c(c1)oc(=O)c1c(Cl)cc(=O)oc12,219.0
COc1cccc(CNC(=O)Cc2ccc(Br)cc2)c1,-3.7
CCc1nnc(NC(=O)CN2CCN(c3nc(-c4ccccc4)cs3)CC2)s1,7.1
COc1ccc(CSCC(=O)Nc2ccccc2SC)cc1,366.7*
Cc1cc(C(=O)CCl)c(C)n1CCc1ccc(F)cc1,-100.0
CC12C(=O)N(Cc3ccccc3)C(=O)C1C1C=CC2C1 (stereo unspecified),7.7
CC(C)(C)c1cc(NC(=O)CCSc2nnc3ccccn23)cc(C(C)(C)C)c1,205.6
c1csc(CNc2ccc3c(c2)OCCO3)c1,-3.3
COc1cc(NC(=O)c2ccc3c(c2)OCO3)c2ncccc2c1,411.8*
CC1CCN(CCc2nc3cc(NC(=O)NC4CCCCC4)ccc3n2C)CC1,7.7
Cc1cc(=O)n2[nH]c(NCc3ccccc3F)nc2n1,0.0
CCN(CC)C(=S)SCC(=O)c1ccc(Br)cc1,381.3*
O=C(c1cccs1)N1CCN(Cc2ccccn2)CC1,4.3
O=C1c2ccccc2C(=O)N1c1ccc(Cl)cn1,113.3
CCCc1cc(-n2cnc3ccccc32)n2c(nc3ccccc32)c1C#N,75.9*
C/C=C(\C)CN1CCN(c2ccc(C)cc2)CC1,-8.7
O=C(CN1CCCC1)N1c2ccccc2Sc2ccccc21,110.0
Cc1ccc(C(N)=O)cc1S(=O)(=O)Nc1cccc(C)c1C,0.0
Cc1cc(NC(=O)CCSc2ccccc2)ccc1Br,9.7
Cc1cc(C)c(C)c(S(=O)(=O)N2C(=S)NC(=O)C2CC(C)C)c1C (stereo unspecified),8.6
CCN(CC)c1ccc(/C=N/NC(=O)C(O)(c2ccccc2)c2ccccc2)o1,116.1
COc1ccc(N(C(=O)c2ccco2)S(=O)(=O)c2cccs2)cc1,164.7
SMILES,INS promoter act
CCN=C1SC(CC(=O)NCCc2ccc(OC)c(OC)c2)C(=O)N1CC (stereo unspecified),0.0
CC(C)Cc1nnc(NC(=O)CS(=O)(=O)Cc2ccccc2)s1,5.7
CCN1c2ccccc2NC2C1C(C(C)=O)C(=O)N2c1ccc(Cl)cc1 (stereo unspecified),133.3*
COc1ccc(N(CC(=O)NCCSCc2c(F)cccc2Cl)S(C)(=O)=O)cc1OC,6.7
Cc1noc(C)c1C(=O)N1CCN(c2ncccn2)CC1,-6.9
O=C(CSc1nc2ccccc2s1)N/N=C/c1ccc(C(=O)O)cc1,161.1*
Cc1ccc(OCC(=O)Nc2ccc(S(=O)(=O)N3CCN(C)CC3)cc2)cc1,405.6*
O=c1oc2ccccc2c(Nc2cccc(O)c2)c1[N+](=O)[O-],-3.7
O=C(Nc1cccc(S(=O)(=O)N2CCOCC2)c1)[C@@H]1CCCN1S(=O)(=O)c1ccc(Cl)cc1,103.2
COc1cc(C(=O)NC2CCN(Cc3nnnn3Cc3ccc(F)cc3)CC2)cc(OC)c1OC,515.4*
C[N+]1(CC(=O)OCCCc2ccccc2)CCCCC1,350.0*
Cc1ccc(-c2nnn(CCOc3cccc(Br)c3)n2)cc1,-3.4
O=C(O)C(NS(=O)(=O)c1ccc(F)cc1)c1ccccc1 (stereo unspecified),-5.9
Cc1ccc(/C=N/n2c(COc3ccccc3)n[nH]c2=S)s1,9.7
c1ccc(-c2nc3nc4ccccc4nc3n2Cc2ccco2)cc1,200.0*
CC(=O)NNc1ncnc2c1cnn2-c1ccc(C)cc1,-8.3
COc1ccccc1Nc1ccncc1[N+](=O)[O-],0.0
Cc1cc(Nc2ccccc2)n(C(=O)c2ccccc2)n1,6.5
O=C(Cc1ccccc1)NCC1CCCO1 (stereo unspecified),3.1
Cc1cccc(Nc2ccccc2C(=O)O)c1C,4.5
CCN1CCN(C(c2cccs2)C(C)NS(=O)(=O)c2ccccc2)CC1 (stereo unspecified),9.1
O=C(Nc1ccc(Br)c(Cl)c1)C1CC1,-75.0
Cc1ccc(S(=O)(=O)Nc2ccc(S(=O)(=O)NC(C)(C)C)cc2)cc1,8.3
Cc1ccc(N2C(=O)/C(=C\c3ccco3)SC2=S)cc1,-2.9
CCc1cccc(CC)c1-n1c(SCc2cc(=O)n3ccsc3n2)nnc1-c1cccnc1,7.0
SMILES,INS promoter act
COc1ccc(N(Cc2cc3cc(OC)ccc3[nH]c2=O)C(=O)c2cccnc2)cc1,0.0
O=C(CSc1nc2ccccc2c(=O)n1Cc1ccco1)N1CCN(c2ccccc2)CC1,3.2
COc1cccc(NC(=O)Nc2c(C)n(C)n(-c3ccccc3)c2=O)c1,7.1
C/C(=N\N1C(=O)CSC1=S)c1ccc(Br)cc1,8.3
COCCCNC(=S)NNC(=O)C1CC1c1ccc(C(C)(C)C)cc1 (stereo unspecified),788.9*
CC(=O)Oc1ccc(-c2nc(-c3cccnc3)no2)cc1,362.9
Cc1nc(N)nc(Cl)c1Cc1ccc(Cl)cc1,0.0

# Screens (PubChem)
